The source of these data is ChEMBL document CHEMBL4680213, “Novel androgen receptor antagonist identified by structure-based virtual screening, structural optimization, and biological evaluation” (Eur J Med Chem, 2020).

Data set [1] deals with T1, Androgen receptor (Homo sapiens, UniProt P10275).
T1 sequence (P10275 whole entry): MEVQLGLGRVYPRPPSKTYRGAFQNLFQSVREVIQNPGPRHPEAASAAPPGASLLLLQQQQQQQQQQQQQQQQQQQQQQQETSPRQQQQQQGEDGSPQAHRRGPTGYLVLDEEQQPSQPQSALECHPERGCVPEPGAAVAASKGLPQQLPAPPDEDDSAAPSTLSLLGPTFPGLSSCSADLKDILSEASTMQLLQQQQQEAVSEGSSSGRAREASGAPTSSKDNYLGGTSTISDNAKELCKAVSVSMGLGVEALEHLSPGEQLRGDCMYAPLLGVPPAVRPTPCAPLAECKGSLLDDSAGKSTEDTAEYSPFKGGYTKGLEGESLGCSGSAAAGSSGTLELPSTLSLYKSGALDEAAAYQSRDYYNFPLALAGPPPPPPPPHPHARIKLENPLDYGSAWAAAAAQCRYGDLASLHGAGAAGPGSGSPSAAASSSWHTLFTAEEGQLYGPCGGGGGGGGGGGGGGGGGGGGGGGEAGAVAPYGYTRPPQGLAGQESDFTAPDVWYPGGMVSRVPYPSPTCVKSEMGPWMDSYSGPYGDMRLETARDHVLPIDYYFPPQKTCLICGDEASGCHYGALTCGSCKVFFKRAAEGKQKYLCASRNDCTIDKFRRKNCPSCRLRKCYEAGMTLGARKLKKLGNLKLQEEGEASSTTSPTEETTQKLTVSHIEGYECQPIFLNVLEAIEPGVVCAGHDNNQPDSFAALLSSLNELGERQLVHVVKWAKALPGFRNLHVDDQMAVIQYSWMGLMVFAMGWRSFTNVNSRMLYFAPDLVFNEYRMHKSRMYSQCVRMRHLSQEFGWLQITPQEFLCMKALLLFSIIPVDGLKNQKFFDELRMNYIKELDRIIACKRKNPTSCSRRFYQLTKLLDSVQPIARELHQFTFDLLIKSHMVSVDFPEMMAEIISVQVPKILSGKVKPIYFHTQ
Type of data set: cell-based, LNCaP.

The target in data set [2] is T2, Androgen receptor (Homo sapiens) (UniProt P10275).
T2 sequence (whole entry): T1 sequence (P10275 whole entry)
The data set can be described thus: Displacement of fluormone-AL green from GST-tagged androgen receptor LBD (unknown origin) at 10 uM measured after 4 hrs by fluorescence polarization assay. Particulars: filed as antagonist. The essentials:
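PolarScreen AR competitor assay. Compound mixed with GST-tagged AR-LBD and Fluormone AL Green in AR Green assay buffer, incubated 4 h at room temperature protected from light. Fluorescence polarization (mP) measured.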

For data set [3], the system named is LNCaP. Description: Antiproliferative activity against human LNCaP cells assessed as reduction in cell proliferation measured after 72 hrs by MTT assay. Type of data set: functional, cell-based. In short, it runs like this:
(§1)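 LNCaP, C4-2, PC3 and DU145 seeded in RPMI-1640 with 5% charcoal-stripped serum (LNCaP 3×10^3, the others 1.5×10^3 cells/well). After 24 h at 37 °C, treated with 5 nM DHT and serial compound dilutions for 72 h. MTT 4 h, formazan dissolved overnight in 10% SDS-0.1% HCl-PBS. A570 read with 650 nm reference.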

Data set [4] has as its system PC-3. The data set can be described thus: Antiproliferative activity against human PC-3 cells assessed as reduction in cell proliferation measured after 72 hrs by MTT assay. The class given is functional, cell-based. The essentials:
as §1
On the technique in general: Tetrazolium assays rely on reduction of a dye to a coloured formazan, in cell work by metabolically active cells.

For data set [5], the system named is LNCaP C4-2. Description: Antiproliferative activity against human LNCaP C4-2 cells assessed as reduction in cell proliferation measured after 72 hrs by MTT assay. Type of data set: functional, cell-based. The essentials: as §1
Data set [6] deals with DU-145. The data set can be described thus: Antiproliferative activity against human DU-145 cells assessed as reduction in cell proliferation measured after 72 hrs by MTT assay. Type of data set: functional, cell-based. In short, it runs like this:
as §1

For data set [7], the target named is T3, Prostate-specific antigen (Homo sapiens, UniProt P07288).
T3 sequence (P07288 whole entry): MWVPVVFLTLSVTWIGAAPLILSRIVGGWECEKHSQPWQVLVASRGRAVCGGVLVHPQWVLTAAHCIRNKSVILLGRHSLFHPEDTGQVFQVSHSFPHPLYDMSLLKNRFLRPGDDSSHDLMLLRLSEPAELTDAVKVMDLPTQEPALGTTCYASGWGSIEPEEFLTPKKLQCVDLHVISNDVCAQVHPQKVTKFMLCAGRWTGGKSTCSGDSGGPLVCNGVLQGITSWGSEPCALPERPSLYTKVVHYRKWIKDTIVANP
The data set can be described thus: Inhibition of prostate specific antigen in human LNCaP cells. The class given is cell-based.

Data set [8] deals with NIH3T3. The data set can be described thus: Cytotoxicity against mouse NIH/3T3 cells assessed as reduction in cell viability at 50 uM after 24 hrs by MTT assay. The class given is cell-based. Particulars: nih3t3, 24 h.
For data set [9], the system named is LNCaP. Description: Effect on prostate specific antigen mRNA expression in human LNCaP cells at 0.1 to 10 uM measured after 48 hrs by SYBR green dye based qPCR analysis. The class given is functional, cell-based. Particulars: dose 0.1-10 µM. The essentials:
(§2)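 LNCaP cells kept in medium with 5% charcoal-stripped serum in six-well plates. Treated with DHT 5 nM plus compound at 0.1, 1 or 10 μM, or DMSO. mRNA extracted 48 h after treatment, reverse transcribed and quantified by qPCR.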
Background: In qPCR the cycle at which signal appears reflects the starting amount.

Data set [10] addresses T2, Androgen receptor (Homo sapiens). The data set can be described thus: Antagonist activity at androgen receptor in human LNCaP cells assessed as reduction in DHT-induced TMPRSS2 mRNA expression after 48 hrs by SYBR green dye based qPCR analysis. The class given is cell-based. Particulars: filed as antagonist. The essentials:
as §2

For data set [11], the target named is T1, Androgen receptor. The data set can be described thus: Displacement of fluormone-AL green from GST-tagged androgen receptor LBD (unknown origin) measured after 4 hrs by fluorescence polarization assay. Background: Fluorescence polarisation rises when a labelled molecule tumbles more slowly, as on binding a larger partner.
The target of data set [12] is T2, Androgen receptor (Homo sapiens). Description: Antagonist activity at androgen receptor in human LNCaP cells transfected with ARR2 PB-eGFP assessed as inhibition of DHT-induced transcriptional activity at 10 uM measured after 3 days by fluorescence assay relative to control. Type of data set: cell-based. Particulars: filed as antagonist, time 3.0 day. In short, it runs like this: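 LNCaP-ARR2PB-eGFP reporter cells in RPMI-1640 starved 5 days in 5% charcoal-stripped serum. Seeded at 3.5×10^4 cells/well, 24 h at 37 °C, 5% CO2. Co-treated with 5 nM DHT and compound at 10 µM (screen) or 0–50 µM. Fluorescence read after 3 days (ex 485, em 535 nm).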

SMILES strings stand for the structures. Active and inactive are the calls of the source. No cut-off for these calls is given here.

Broadly, the IC50 is the point on the concentration scale where inhibition reaches its midpoint. Higher therefore signals weaker potency in that assay. `Clc1ccc(C2Nc3ccc4ccccc4c3C3C4CCC(C4)C23)cc1` (stereo unspecified): in [1], the IC50 stood at 7450 nM.

In general, inhibition refers to how much of the control response was suppressed. In the case of `CCOC(=O)C1Nc2ccc3ccccc3c2C2C=CCC12` (stereo unspecified), the inhibition entry in [2] was “Active”. For the same molecule, in data set [1], the IC50 stood at 820 nM.

With `Clc1ccc(C2Nc3ccc4ccccc4c3C3C=CCC32)cc1` (stereo unspecified), the inhibition entry in data set [2] was “Active”. In data set [1], this molecule displayed an IC50 of 1920 nM.

As for `CNC(=O)c1ccc(N2C(=S)N(c3ccc(C#N)c(C(F)(F)F)c3)C(=O)C2(C)C)cc1F` [ENZALUTAMIDE], the result in [3], in data set [4], in data set [5] and in data set [6] was Active. Further, the IC50 in data set [7] was 130 nM.

`c1ccc(C2Nc3ccc4ccccc4c3C3C4CCC(C4)C23)cc1` (stereo unspecified): in data set [1], 5600 nM corresponded to half-maximal inhibition (IC50).

With `Clc1ccc(C2Nc3ccc4ccccc4c3C3OCCCC23)c(Cl)c1` (stereo unspecified), it took 20400 nM to reach half-maximal inhibition in [1] (IC50).

Consider `Fc1ccccc1C1Nc2ccc3ccccc3c2C2C=CCC21` (stereo unspecified), for which, in data set [2], the inhibition entry was “Active”. Further, the IC50 in [1] was 220 nM.

In the case of `Brc1ccc(C2Nc3ccc4ccccc4c3C3C=CCC32)cc1` (stereo unspecified), the result in data set [3], in [4], in data set [5], in [9] and in [6] was Active. For the same molecule, the inhibition result in [2] was “Active”. Further, the figures for the Activity entry in data set [8] and in data set [10] were “Non-Toxic” and “Dose-dependent effect”, respectively. For the same molecule, in [1], the IC50 was found to be 150 nM.

In the case of `Clc1ccccc1C1Nc2ccc3ccccc3c2C2C=CCC21` (stereo unspecified), the IC50 is 4020 nM in data set [11] and 2400 nM in data set [1]. Besides, the inhibition in data set [12] was more than 50%. Besides, in [2], the inhibition result was “Active”. Moreover, the outcome in [4], in data set [5] and in [6] was Active. The Activity entry in data set [8] is “Non-Toxic”.
